From ChEMBL document CHEMBL6134855, “Peptidomimetics Activating the Proteasome: A New Perspective for Parkinson's Treatment” (J Med Chem, 2025)
Activity calls are given as the source filed them. The rule behind the calls is not given here. Where a SMILES comes first, the peptide text is derived from it. [ ]: non-standard residue; d: D form. NMeR = CN[C@@H](CCCNC(=N)N)C(=O)O; NMeS = CN[C@@H](CO)C(=O)O

Columns and labels:
[1] = Effect on secondary structure of drug in water at 2 mg/ml assessed as alpha-helical conformation by CD analysis; format: physicochemical; settings: buffer
[2] = biological target: T1, 20S proteasome (Homo sapiens) (UniProt P49721+P20618+P28074+P28062+P28065+P28072+P25786+P25787+P25788+P25789+P28066+P60900+O14818+Q8TAA3+P40306+A5LHX3+P49720+P28070+Q99436); experiment: Activation of human erythrocyte-derived 20S proteasome chymotrypsin-like activity using Suc-LLVY-AMC as substrate at 1.0 to 50 uM measured every two mins for 60 mins by fluorescence based analysis; settings: filed as activator, dose 1-50 µM
[3] = biological target: T1, 20S proteasome (Homo sapiens); experiment: Activation of human erythrocyte-derived 20S proteasome using Dabcyl-EDANS as FRET-type substrate at 1.0 to 50 uM measured every two mins for 60 mins by fluorescence based analysis; format: cell-based; settings: filed as activator, dose 1-50 µM
Procedure, shortened: (§1)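 Latent human 20S proteasome (0.002 mg/mL, 2.8 nM) in 50 mM Tris/HCl pH 8.0 with 2% DMSO. AMC substrates at 100 μM final (ex 380/em 460 nm); Dabcyl-EDANS at 15 μM final (ex 335/em 493 nm). Modulators at 1.0–50 μM; TAT- or 6R-containing constructs at 0.5–10 μM. Read every 2 min for 60 min at 37 °C. Activity relative to DMSO-treated proteasome (100%). ≥3 independent replicates.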

[4] = biological target: T1, 20S proteasome (Homo sapiens); experiment: Activation of human erythrocyte-derived 20S proteasome using Dabcyl-EDANS as FRET-type substrate at higher concentration measured every two mins for 60 mins by fluorescence based analysis; format: cell-based; settings: filed as activator; procedure, shortened: as §1
[5] = biological target: T1, 20S proteasome (Homo sapiens); experiment: Activation of human erythrocyte-derived 20S proteasome trypsin-like activity using Boc-LRR-AMC as substrate at 1.0 to 50 uM measured every two mins for 60 mins by fluorescence based analysis; settings: dose 1-50 µM
[6] = biological target: T1, 20S proteasome (Homo sapiens); experiment: Activation of human erythrocyte-derived 20S proteasome caspase-like activity using Z-LLE-AMC as substrate at 1.0 to 50 uM measured every two mins for 60 mins by fluorescence based analysis; settings: filed as activator, dose 1-50 µM; procedure, shortened: as §1
Primary cortical neuron = experiment: Activation of 20S proteasome in mouse Primary cortical neuron cells assessed as reduction in alpha-synuclein level at 2.5 uM incubated for 7 days; format: cell-based; settings: filed as activator, time 7.0 day
Procedure, shortened: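 E16–E17 CD1 mouse cortical neurons cultured in Neurobasal A with B-27 and GlutaMAX. Treated at DIV7 with 2.5 μM activator for 7 days; lysed at DIV14, protein by BCA. α-Synuclein quantified by Simple Western Jess automated immunoblot with total-protein normalization. n = 3 biological replicates.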

HEK-293T [7] = experiment: Cytotoxicity in HEK293T cells assessed as cell viability at 1 to 10 uM incubated for 24 hrs by MTT assay relative to control; format: toxicity, cell-based; settings: human, dose 1-10 µM
Procedure, shortened: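 HEK293T cells grown 2 days, then medium replaced with compound at 1, 10, 25, 50 or 100 μM for 24 h. MTT added, formazan dissolved in DMSO, absorbance read at 570 nm. Mean of three biological replicates vs control, one-way ANOVA.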

[8] = Permeability of compound in PBS incubated for 22 hrs by PAMPA-BBB assay; format: ADME
Procedure, shortened: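 PAMPA-BBB with a 2% porcine brain lipid membrane. Compounds were diluted from 10 mM aqueous stocks to 500 μM in 0.1 M PBS containing 5% DMSO and incubated 22 h at 37 °C with shaking at 250 rpm. Read-out was fluorescence after reaction with 0.02% fluorescamine (absorbance at 290 nm for propranolol). Pe calculated as linear permeation velocity. Three biological replicates.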

HEK-293T [9] = experiment: Cytotoxicity against HEK293T cells assessed as cell viability at 10 uM measured after 3 hrs by Hoechst 33342 staining based analysis; format: toxicity; settings: human
Procedure, shortened: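 HEK293T cells in DMEM/10% FBS, seeded 3 × 10^4 per well and grown 48 h, then given 10 μM NBD-labelled modulators for 3 h. Hoechst 33342 added for the final 30 min. Cells washed with PBS and imaged by fluorescence microscopy (NBD and Hoechst channels). Three independent replicates.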

[10] = Cytotoxicity in HEK293T cells assessed as cell viability at 100 uM incubated for 24 hrs by MTT assay relative to control; format: toxicity, cell-based, HEK-293T; settings: human, read-out: Activity
Procedure, shortened: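 HEK293T cells grown in complete medium for 2 days, then the medium was replaced with compound at 1, 10, 25, 50 or 100 μM for 24 h. MTT was added, formazan dissolved in DMSO, and absorbance read at 570 nm. Mean of three biological replicates, compared with untreated control.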

Hippocampal neuron [11] = experiment: Neuroprotective activity in mouse Hippocampal neuron cells assessed as increase in cell number at 0.5 to 5 uM pretreated with preformed fibrils followed by compound treatment measured after 7 days by DAPI staining/NeuN protein immunostaining analysis; format: functional, cell-based; settings: dose 0.5-5 µM, time 7.0 day
Hippocampal neuron [12] = experiment: Activation of 20S proteasome in mouse Hippocampal neuron cells assessed as reduction in alpha-synuclein aggregation measured after 7 days by DAPI staining based immunofluorescence analysis; format: cell-based; settings: filed as activator, dose 0.5-5 µM, time 7.0 day
Hippocampal neuron [13] = experiment: Neuroprotective activity in mouse Hippocampal neuron cells assessed as neuron viability at 0.5 to 2.5 uM pretreated with alpha-synuclein followed by compound addition measured after 7 days by immunostaining analysis; format: functional, cell-based; settings: dose 0.5-2.5 µM, time 7.0 day
Procedure, shortened: (§2)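 E16.0 mouse hippocampal neurons, 25,000 per well, poly-L-lysine coated, Neurobasal/B27. Day 8: sonicated mouse α-synuclein PFFs added (2.5 μg/mL final; PBS for controls). Modulator (0.5 or 2.5 μM) added 1 h later. Day 15: PFA fixation; immunostaining for pS129-αsyn and NeuN plus DAPI; automated imaging. 3 biological, 9–11 technical replicates.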

Hippocampal neuron [14] = experiment: Neuroprotective activity in mouse Hippocampal neuron cells assessed as decrease in Lewy body-like aggregates at 0.5 to 2.5 uM pretreated with alpha-synuclein followed by compound addition measured after 7 days by immunostaining analysis; format: functional, cell-based; settings: dose 0.5-2.5 µM, time 7.0 day; procedure, shortened: as §2
[15] = Proteolytic stability of compound in human plasma assessed as protease-mediated degradation by measuring compound remaining at 200 uM incubated for 30 mins by UHPLC analysis; format: ADME, cell-free; settings: read-out: Stability
Procedure, shortened: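 Compound (200 μM final, dissolved in water) incubated in human serum at 37 °C for 30 min. Samples every 5 min quenched 1:1 with 6% TCA and centrifuged. Supernatant analysed by UHPLC (UV 223 nm) for intact compound; cleavage sites identified by MS.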

[16] = biological target: T1, 20S proteasome (Homo sapiens); experiment: Activation of 20S proteasome chymotrypsin-like activity in HEK293T cell lysate using Suc-LLVY-AMC as substrate assessed as fold increase in activity at 5 uM by fluorescence based analysis relative to control; format: subcellular; settings: filed as activator
Procedure, shortened: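 Chymotrypsin-like activity read with Suc-LLVY-AMC. 1 μM bortezomib as negative control. Fold activity vs vehicle control; at least three independent replicates, one-way ANOVA with Tukey.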

[17] = biological target: T1, 20S proteasome (Homo sapiens); experiment: Activation of human 20S proteasome assessed as tau degradation at 10 uM by SDS-PAGE analysis relative to control; format: protein-complex assay; settings: filed as activator, time 1.5 hrs
[18] = biological target: T1, 20S proteasome (Homo sapiens); experiment: Activation of human erythrocyte-derived 20S proteasome chymotrypsin-like activity using Suc-LLVY-AMC as substrate assessed as fold increase in activity at 1 uM measured every two mins for 60 mins by fluorescence based analysis relative to control; settings: filed as activator
Procedure, shortened: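 h20S proteasome 0.002 mg/mL (2.8 nM) in 50 mM Tris/HCl pH 8.0, 2% DMSO final. Suc-LLVY-AMC 100 μM final. Modulators 1.0–50 μM (TAT/6R constructs 0.5–10 μM). AMC fluorescence ex 380/em 460 nm read every 2 min for 60 min at 37 °C. Activity relative to DMSO-treated latent proteasome (100%); ≥3 replicates.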

[19] = biological target: T1, 20S proteasome (Homo sapiens); experiment: Activation of human erythrocyte-derived 20S proteasome trypsin-like activity using Boc-LRR-AMC as substrate at 0.5 to 10 uM measured every two mins for 60 mins by fluorescence based analysis; settings: filed as activator, dose 0.5-10 µM
[20] = biological target: T1, 20S proteasome (Homo sapiens); experiment: Activation of human 20S proteasome assessed as alpha-synuclein degradation by measuring residual activity at 10 uM by SDS-PAGE analysis relative to control; format: protein-complex assay; settings: filed as activator, time 1.5 hrs

SMILES	Activity (Primary cortical neuron)	Activity (HEK-293T [7])	permeability [8]	Activity (HEK-293T [9])	Activity (Hippocampal neuron [11])	Activity (Hippocampal neuron [13])	Activity (Hippocampal neuron [14])	remaining at 0.5 h, 200 µM [15]	other results
C[C@@H](O)[C@H](NC(=O)[C@H](Cc1ccccc1)NC(=O)[C@H](Cc1ccc(O)cc1)NC(=O)[C@@H](N)CCCCN)C(=O)NCC(=O)N[C@@H](CO)C(=O)N[C@@H](CCCCN)C(=O)N[C@@H](CC(=O)O)C(=O)N[C@@H](Cc1c[nH]c2ccccc12)C(=O)N(C)[C@@H](CCCNC(=N)N)C(=O)N(C)[C@@H](CO)C(=O)N[C@@H](Cc1ccc(O)cc1)C(=O)N[C@@H](Cc1ccc(O)cc1)C(=O)N[C@@H](CO)C(=O)O (H-KYFTGSKDW[NMeR][NMeS]YYS-OH)	–	–	–	–	–	–	–	–	Activity [1]: Active; Activity [2]: Active; Lower Capacity Of Activation Is Observed; Activity [3]: Active; Activity [4]: Active; Activity [5]: inactive; Activity [6]: Moderate_effect
C[C@@H](O)[C@H](NC(=O)[C@H](Cc1ccccc1)NC(=O)[C@H](Cc1ccc(O)cc1)NC(=O)CN(CCCCN)C(=O)[C@H](CCCNC(=N)N)NC(=O)[C@H](CCCNC(=N)N)NC(=O)[C@H](CCCNC(=N)N)NC(=O)[C@H](CCNC(=N)N)NC(=O)[C@H](CCCNC(=N)N)NC(=O)[C@@H](N)CCCNC(=N)N)C(=O)NCC(=O)N[C@@H](CO)C(=O)N[C@@H](CCCCN)C(=O)N[C@@H](CC(=O)O)C(=O)N[C@@H](Cc1c[nH]c2ccccc12)C(=O)N[C@@H](CCCNC(=N)N)C(=O)N[C@@H](CO)C(=O)N[C@@H](Cc1ccc(O)cc1)C(=O)N[C@@H](Cc1ccc(O)cc1)C(=O)N[C@@H](CO)C(=O)O	Active	Non-toxic	Permeable	Non-toxic	Active	Active	Active	> 60%	viability at 24 h, 100 µM [10]: ~50%; Activity (Hippocampal neuron [12]): Dose-dependent-effect
C[C@@H](O)[C@H](NC(=O)[C@H](Cc1ccccc1)NC(=O)[C@H](Cc1ccc(O)cc1)NC(=O)CN(CCCCN)C(=O)[C@H](CCCNC(=N)N)NC(=O)[C@H](CCCNC(=N)N)NC(=O)[C@H](CCCNC(=N)N)NC(=O)[C@H](CCC(N)=O)NC(=O)[C@H](CCCNC(=N)N)NC(=O)[C@H](CCCNC(=N)N)NC(=O)[C@H](CCCCN)NC(=O)[C@H](CCCCN)NC(=O)[C@@H](N)CCCNC(=N)N)C(=O)NCC(=O)N[C@@H](CO)C(=O)N[C@@H](CCCCN)C(=O)N[C@@H](CC(=O)O)C(=O)N[C@@H](Cc1c[nH]c2ccccc12)C(=O)N[C@@H](CCCNC(=N)N)C(=O)N[C@@H](CO)C(=O)N[C@@H](Cc1ccc(O)cc1)C(=O)N[C@@H](Cc1ccc(O)cc1)C(=O)N[C@@H](CO)C(=O)O	Active	Non-toxic	Permeable	Non-toxic	Active	Active	Active	> 60%	fold change (FC) [16]: 4; Activity [17]: > 90%; fold change (FC) [18]: 16; Activity [19]: Active; Activity [20]: < 40%
